# Results: ChEMBL document CHEMBL1275531, “Genomewide expression profiling of cryptolepine-induced toxicity in Saccharomyces cerevisiae” (Antimicrob Agents Chemother, 2008)
# Active and inactive are the calls of the source. The calls are words filed in the database; no cut-off is given here.
# What was measured:
# Saccharomyces cerevisiae [1] = assay: Downregulation of ARN1 gene expression in Saccharomyces cerevisiae relative to untreated control; format: functional
# Method in brief: (§1)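 Δerg6 cells treated 15 h at 7.5 or 17 μM, with the eight microarray hybridizations pooled. A gene counted as changed when two-tailed Student t test on log-transformed ratios gave P below 0.01 for ratio equal to 1. Genes grouped by GO biological-process category.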
# Saccharomyces cerevisiae [2] = assay: Downregulation of ARN2 gene expression in Saccharomyces cerevisiae relative to untreated control; format: functional; method in brief: as §1
# Saccharomyces cerevisiae [3] = assay: Downregulation of SIT1 gene expression in Saccharomyces cerevisiae relative to untreated control; format: functional; method in brief: as §1
# Saccharomyces cerevisiae [4] = assay: Downregulation of FIT1 gene expression in Saccharomyces cerevisiae relative to untreated control; format: functional; method in brief: as §1
# Saccharomyces cerevisiae [5] = assay: Downregulation of FIT2 gene expression in Saccharomyces cerevisiae relative to untreated control; format: functional; method in brief: as §1
# Saccharomyces cerevisiae [6] = assay: Downregulation of FIT3 gene expression in Saccharomyces cerevisiae relative to untreated control; format: functional; method in brief: as §1
# Saccharomyces cerevisiae [7] = assay: Downregulation of FRE1 gene expression in Saccharomyces cerevisiae relative to untreated control; format: functional; method in brief: as §1
# Saccharomyces cerevisiae [8] = assay: Upregulation of FRE2 gene expression in Saccharomyces cerevisiae relative to untreated control; format: functional; method in brief: as §1
# Saccharomyces cerevisiae [9] = assay: Downregulation of FRE5 gene expression in Saccharomyces cerevisiae relative to untreated control; format: functional; method in brief: as §1
# Saccharomyces cerevisiae [10] = assay: Downregulation of FRE6 gene expression in Saccharomyces cerevisiae relative to untreated control; format: functional; method in brief: as §1
# Saccharomyces cerevisiae [11] = assay: Downregulation of FET3 gene expression in Saccharomyces cerevisiae relative to untreated control; format: functional; method in brief: as §1
# Saccharomyces cerevisiae [12] = assay: Upregulation of FET5 gene expression in Saccharomyces cerevisiae relative to untreated control; format: functional; method in brief: as §1
# Saccharomyces cerevisiae [13] = assay: Downregulation of FTR1 gene expression in Saccharomyces cerevisiae relative to untreated control; format: functional; method in brief: as §1
# Saccharomyces cerevisiae [14] = assay: Downregulation of FTH1 gene expression in Saccharomyces cerevisiae relative to untreated control; format: functional; method in brief: as §1
# Saccharomyces cerevisiae [15] = assay: Downregulation of FET4 gene expression in Saccharomyces cerevisiae relative to untreated control; format: functional; method in brief: as §1
# Saccharomyces cerevisiae [16] = assay: Downregulation of SMF1 gene expression in Saccharomyces cerevisiae relative to untreated control; format: functional; method in brief: as §1
# Saccharomyces cerevisiae [17] = assay: Upregulation of SMF2 gene expression in Saccharomyces cerevisiae relative to untreated control; format: functional; method in brief: as §1
# Saccharomyces cerevisiae [18] = assay: Downregulation of SMF3 gene expression in Saccharomyces cerevisiae relative to untreated control; format: functional; method in brief: as §1
# Saccharomyces cerevisiae [19] = assay: Cytotoxicity against Saccharomyces cerevisiae JN394 harboring deltarad52 mutant gene after 4 hrs; format: functional, organism-based; conditions: JN394, 4 h
# Method in brief: (§2)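 Growth assay: strains precultured in YPD at 30°C for 15 h, shaking 250 rpm in the dark, then standardized to OD600 0.05 in the same medium. Grown in triplicate with a range of concentrations (methanol stock, diluted before use) under continuous 4 h treatment; growth read as OD600 and inhibitory concentrations taken from the plots.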
# Saccharomyces cerevisiae [20] = assay: Cytotoxicity against Saccharomyces cerevisiae BY4741 harboring deltaerg6 mutant gene after 4 hrs; format: functional, organism-based; conditions: BY4741, 4 h; method in brief: as §2
# Saccharomyces cerevisiae [21] = assay: Cytotoxicity against Saccharomyces cerevisiae BY4741 harboring deltaerg6 mutant gene at <10 uM after 4 hrs; format: functional, organism-based; method in brief: as §2
# Saccharomyces cerevisiae [22] = assay: Cytotoxicity against Saccharomyces cerevisiae; format: functional; method in brief: as §2
# Saccharomyces cerevisiae [23] = assay: Downregulation of ARN2 gene expression in Saccharomyces cerevisiae at 7.5 uM after 15 hrs by microarray analysis relative to untreated control; format: functional
# Method in brief: (§3)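 BY4741Δerg6 cells exposed 15 h to 7.5 or 17 μM; total RNA, 15 μg, used for Cy3/Cy5-dUTP indirect labeling. Arrays prehybridized at 42°C for 45 min, then hybridized in 50% formamide, 5× SSC. Each dose done in duplicate, each RNA hybridized twice with dye swap; treated/untreated fluorescence ratios log-transformed.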
# Saccharomyces cerevisiae [24] = assay: Downregulation of ARN2 gene expression in Saccharomyces cerevisiae at 7.5 uM after 15 hrs by qRT-PCR relative to untreated control; format: functional
# Method in brief: (§4)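 qRT-PCR used aliquots of the microarray RNA (treated and untreated Δerg6, 7.5 or 17 μM, 15 h) plus two additional biological replicates. Cycling was 95°C 10 min, then 40 cycles of 95°C 15 s and 60°C 1 min, with a dissociation curve. Genomic DNA 10-fold dilution standard curves; no-template and no-enzyme controls in triplicate; relative expression by ΔΔCT.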
# Saccharomyces cerevisiae [25] = assay: Downregulation of FIT3 gene expression in Saccharomyces cerevisiae at 7.5 uM after 15 hrs by microarray analysis relative to untreated control; format: functional; method in brief: as §3
# Saccharomyces cerevisiae [26] = assay: Downregulation of FIT3 gene expression in Saccharomyces cerevisiae at 7.5 uM after 15 hrs by qRT-PCR relative to untreated control; format: functional; method in brief: as §4
# Saccharomyces cerevisiae [27] = assay: Downregulation of PHO5 gene expression in Saccharomyces cerevisiae at 7.5 uM after 15 hrs by microarray analysis relative to untreated control; format: functional; method in brief: as §3
# Saccharomyces cerevisiae [28] = assay: Downregulation of PHO5 gene expression in Saccharomyces cerevisiae at 7.5 uM after 15 hrs by qRT-PCR relative to untreated control; format: functional; method in brief: as §4
# Saccharomyces cerevisiae [29] = assay: Downregulation of TIS11 gene expression in Saccharomyces cerevisiae at 7.5 uM after 15 hrs by microarray analysis relative to untreated control; format: functional; method in brief: as §3
# Saccharomyces cerevisiae [30] = assay: Downregulation of TIS11 gene expression in Saccharomyces cerevisiae at 7.5 uM after 15 hrs by qRT-PCR relative to untreated control; format: functional; method in brief: as §4
# Saccharomyces cerevisiae [31] = assay: Upregulation of HSP26 gene expression in Saccharomyces cerevisiae at 7.5 uM after 15 hrs by microarray analysis relative to untreated control; format: functional; method in brief: as §3
# Saccharomyces cerevisiae [32] = assay: Upregulation of HSP26 gene expression in Saccharomyces cerevisiae at 7.5 uM after 15 hrs by qRT-PCR relative to untreated control; format: functional; method in brief: as §4
# Saccharomyces cerevisiae [33] = assay: Upregulation of TPS1 gene expression in Saccharomyces cerevisiae at 7.5 uM after 15 hrs by microarray analysis relative to untreated control; format: functional; method in brief: as §3
# Saccharomyces cerevisiae [34] = assay: Upregulation of TPS1 gene expression in Saccharomyces cerevisiae at 7.5 uM after 15 hrs by qRT-PCR relative to untreated control; format: functional
# Method in brief: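 BY4741Δerg6 yeast (standardized to OD600 0.05 in YPD after 15-h 30°C preculture) grown with cryptolepine (1 mM methanol stock diluted) for 15 h; total RNA extracted, aliquots from microarray samples plus two additional biological replicates used for qRT-PCR: 95°C 10 min, 40 cycles 95°C 15 s/60°C 1 min, dissociation curve; genomic DNA standard curves; relative expression versus untreated by ΔΔCT.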
# Saccharomyces cerevisiae [35] = assay: Downregulation of ARN2 gene expression in Saccharomyces cerevisiae at 17 uM after 15 hrs by microarray analysis relative to untreated control; format: functional; method in brief: as §3
# Saccharomyces cerevisiae [36] = assay: Downregulation of ARN2 gene expression in Saccharomyces cerevisiae at 17 uM after 15 hrs by qRT-PCR relative to untreated control; format: functional; method in brief: as §4
# Saccharomyces cerevisiae [37] = assay: Downregulation of FIT3 gene expression in Saccharomyces cerevisiae at 17 uM after 15 hrs by microarray analysis relative to untreated control; format: functional; method in brief: as §3
# Saccharomyces cerevisiae [38] = assay: Downregulation of FIT3 gene expression in Saccharomyces cerevisiae at 17 uM after 15 hrs by qRT-PCR relative to untreated control; format: functional; method in brief: as §4
# Saccharomyces cerevisiae [39] = assay: Downregulation of PHO5 gene expression in Saccharomyces cerevisiae at 17 uM after 15 hrs by microarray analysis relative to untreated control; format: functional; method in brief: as §3
# Saccharomyces cerevisiae [40] = assay: Downregulation of PHO5 gene expression in Saccharomyces cerevisiae at 17 uM after 15 hrs by qRT-PCR relative to untreated control; format: functional; method in brief: as §4
# Saccharomyces cerevisiae [41] = assay: Downregulation of TIS11 gene expression in Saccharomyces cerevisiae at 17 uM after 15 hrs by microarray analysis relative to untreated control; format: functional; method in brief: as §3
# Saccharomyces cerevisiae [42] = assay: Downregulation of TIS11 gene expression in Saccharomyces cerevisiae at 17 uM after 15 hrs by qRT-PCR relative to untreated control; format: functional; method in brief: as §4
# Saccharomyces cerevisiae [43] = assay: Upregulation of HSP26 gene expression in Saccharomyces cerevisiae at 17 uM after 15 hrs by microarray analysis relative to untreated control; format: functional; method in brief: as §3
# Saccharomyces cerevisiae [44] = assay: Upregulation of HSP26 gene expression in Saccharomyces cerevisiae at 17 uM after 15 hrs by qRT-PCR relative to untreated control; format: functional; method in brief: as §4
# Saccharomyces cerevisiae [45] = assay: Upregulation of TPS1 gene expression in Saccharomyces cerevisiae at 17 uM after 15 hrs by microarray analysis relative to untreated control; format: functional; method in brief: as §3
# Saccharomyces cerevisiae [46] = assay: Upregulation of TPS1 gene expression in Saccharomyces cerevisiae at 17 uM after 15 hrs by qRT-PCR relative to untreated control; format: functional; method in brief: as §4
# Saccharomyces cerevisiae [47] = assay: Downregulation of siderophore transport related gene expression in Saccharomyces cerevisiae; format: functional, organism-based; method in brief: as §1
# Saccharomyces cerevisiae [48] = assay: Downregulation of glucose catabolic process related gene expression in Saccharomyces cerevisiae; format: functional, organism-based; method in brief: as §1
# Saccharomyces cerevisiae [49] = assay: Downregulation of acid phosphatase activity related gene expression in Saccharomyces cerevisiae; format: functional, organism-based; method in brief: as §1
# Saccharomyces cerevisiae [50] = assay: Downregulation of fungal type cell wall related gene expression in Saccharomyces cerevisiae; format: functional, organism-based; method in brief: as §1
# Saccharomyces cerevisiae [51] = assay: Downregulation of stress response related gene expression in Saccharomyces cerevisiae; format: functional, organism-based; conditions: in the assay text read “Upregulation” for “Downregulation”; method in brief: as §1
structure (smiles),measurement,setting,value
C[n+]1c2ccccc2cc2[n-]c3ccccc3c21.Cl [CRYPTOLEPINE HYDROCHLORIDE],fold change (FC),Saccharomyces cerevisiae [1],1.07
same,fold change (FC),Saccharomyces cerevisiae [2],3.01
same,fold change (FC),Saccharomyces cerevisiae [3],1.57
same,fold change (FC),Saccharomyces cerevisiae [4],2.13
same,fold change (FC),Saccharomyces cerevisiae [5],1.94
same,fold change (FC),Saccharomyces cerevisiae [6],3.46
same,fold change (FC),Saccharomyces cerevisiae [7],0.78
same,fold change (FC),Saccharomyces cerevisiae [8],0.13
same,fold change (FC),Saccharomyces cerevisiae [9],1.01
same,fold change (FC),Saccharomyces cerevisiae [10],0.08
same,fold change (FC),Saccharomyces cerevisiae [11],1.11
same,fold change (FC),Saccharomyces cerevisiae [12],0.8
same,fold change (FC),Saccharomyces cerevisiae [13],0.49
same,fold change (FC),Saccharomyces cerevisiae [14],0.53
same,fold change (FC),Saccharomyces cerevisiae [15],1.79
same,fold change (FC),Saccharomyces cerevisiae [16],0.35
same,fold change (FC),Saccharomyces cerevisiae [17],0.09
same,fold change (FC),Saccharomyces cerevisiae [18],1.24
same,IC50,Saccharomyces cerevisiae [19],20.3 µM
same,IC50,Saccharomyces cerevisiae [20],25 µM
same,Activity,Saccharomyces cerevisiae [21],Active
same,IC20,Saccharomyces cerevisiae [22],7.5 µM
same,IC40,Saccharomyces cerevisiae [22],17 µM
same,fold change (FC),Saccharomyces cerevisiae [23],2.18
same,fold change (FC),Saccharomyces cerevisiae [24],4.06
same,fold change (FC),Saccharomyces cerevisiae [25],3.3
same,fold change (FC),Saccharomyces cerevisiae [26],5.57
same,fold change (FC),Saccharomyces cerevisiae [27],1.88
same,fold change (FC),Saccharomyces cerevisiae [28],1.73
same,fold change (FC),Saccharomyces cerevisiae [29],2.35
same,fold change (FC),Saccharomyces cerevisiae [30],3.3
same,fold change (FC),Saccharomyces cerevisiae [31],2.09
same,fold change (FC),Saccharomyces cerevisiae [32],2.49
same,fold change (FC),Saccharomyces cerevisiae [33],1.24
same,fold change (FC),Saccharomyces cerevisiae [34],0.96
same,fold change (FC),Saccharomyces cerevisiae [35],3.32
same,fold change (FC),Saccharomyces cerevisiae [36],4.9
same,fold change (FC),Saccharomyces cerevisiae [37],2.36
same,fold change (FC),Saccharomyces cerevisiae [38],2.01
same,fold change (FC),Saccharomyces cerevisiae [39],2.05
same,fold change (FC),Saccharomyces cerevisiae [40],2.27
same,fold change (FC),Saccharomyces cerevisiae [41],2.31
same,fold change (FC),Saccharomyces cerevisiae [42],3.46
same,fold change (FC),Saccharomyces cerevisiae [43],3.54
same,fold change (FC),Saccharomyces cerevisiae [44],3.51
same,fold change (FC),Saccharomyces cerevisiae [45],1.01
same,fold change (FC),Saccharomyces cerevisiae [46],1.03
same,Activity,Saccharomyces cerevisiae [47],Active
same,Activity,Saccharomyces cerevisiae [48],Active
same,Activity,Saccharomyces cerevisiae [49],Active
same,Activity,Saccharomyces cerevisiae [50],Active
same,Activity,Saccharomyces cerevisiae [51],Active
